Columns and labels:
Type in all cases: ADME, organism-based, Macaca mulatta
[1] = Biodistribution in rhesus monkey retina at 150.3 MBq, iv after 72.5 mins; settings: in vivo
Hippocampus [2] = assay: Biodistribution in rhesus monkey hippocampus at 150.3 MBq, iv after 4.5 mins; settings: in vivo, 0.075 h
Method in brief: (§1)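 Male rhesus monkey under ketamine 10 mg/kg im, head fixed; 20 min 68Ge-68Ga transmission scan, then 90 min dynamic 3D PET (6×0.5, 7×1, 20×2, 8×5 min frames) after iv [11C]-labelled tracer in saline, specific radioactivity about 2.9 TBq/μmol at injection. Regions defined on T1-weighted MRI; uptake expressed as % injected dose per mL.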

[3] = Biodistribution in rhesus monkey cingulate cortex at 150.3 MBq, iv after 6.5 mins; settings: in vivo
Method in brief: (§2)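 Single male rhesus monkey anesthetized with ketamine 10 mg/kg im, head fixed. Attenuation correction by 20 min 68Ge-68Ga transmission scan. [11C]-tracer in saline (pH 7.4) given iv, specific radioactivity 2.9 TBq/μmol at injection. Dynamic 3D PET emission scan over 90 min in frames of 0.5 to 5 min. MRI T1 images used to define VOIs. Uptake expressed as […].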

[4] = Biodistribution in rhesus monkey retina at 150.3 MBq, iv after 29 mins; settings: in vivo
[5] = Biodistribution in rhesus monkey occipital lobe at 150.3 MBq, iv after 4.5 mins; settings: in vivo, 0.075 h; method in brief: as §1
[6] = Biodistribution in rhesus monkey entorhinal cortex at 150.3 MBq, iv after 13 mins; settings: in vivo; method in brief: as §2
[7] = Biodistribution in rhesus monkey cerebellum at 150.3 MBq, iv after 8.5 mins; settings: in vivo
Method in brief: (§3)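 Male rhesus monkey under ketamine (10 mg/kg im) with head fixation. After a 20 min 68Ge-68Ga transmission scan, the [11C]-labelled tracer in saline (pH 7.4) was injected iv, at 2.9 TBq/μmol specific radioactivity at injection. A dynamic 3D PET scan followed over 90 min (6×0.5, 7×1, 20×2, 8×5 min frames). Regions were defined on T1-weighted 1.5 T MRI, and uptake is given as %ID/mL.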

Hippocampus [8] = assay: Biodistribution in rhesus monkey hippocampus at 150.3 MBq, iv after 1.25 mins; settings: in vivo, 75 s; method in brief: as §2
[9] = Biodistribution in rhesus monkey cingulate cortex at 150.3 MBq, iv after 0.25 mins; settings: in vivo, 15 s; method in brief: as §3
[10] = Biodistribution in rhesus monkey entorhinal cortex at 150.3 MBq, iv after 27 mins; settings: in vivo, 0.45 h; method in brief: as §2
[11] = Biodistribution in rhesus monkey occipital lobe at 150.3 MBq, iv after 87.5 mins; settings: in vivo
Hippocampus [12] = assay: Biodistribution in rhesus monkey hippocampus at 150.3 MBq, iv after 49 mins; settings: in vivo; method in brief: as §1
Hippocampus [13] = assay: Biodistribution in rhesus monkey hippocampus at 150.3 MBq, iv after 11 mins; settings: in vivo; method in brief: as §2
[14] = Biodistribution in rhesus monkey cerebellum at 150.3 MBq, iv after 41 mins; settings: in vivo; method in brief: as §3
[15] = Biodistribution in rhesus monkey retina at 150.3 MBq, iv after 41 mins; settings: in vivo
[16] = Biodistribution in rhesus monkey entorhinal cortex at 150.3 MBq, iv after 87.5 mins; settings: in vivo; method in brief: as §2
[17] = Biodistribution in rhesus monkey occipital lobe at 150.3 MBq, iv after 23 mins; settings: in vivo; method in brief: as §1
[18] = Biodistribution in rhesus monkey occipital lobe at 150.3 MBq, iv after 77.5 mins; settings: in vivo
Striatum [19] = assay: Biodistribution in rhesus monkey striatum at 150.3 MBq, iv after 23 mins; settings: in vivo
Hippocampus [20] = assay: Biodistribution in rhesus monkey hippocampus at 150.3 MBq, iv after 45 mins; settings: in vivo, 0.75 h; method in brief: as §1
Hippocampus [21] = assay: Biodistribution in rhesus monkey hippocampus at 150.3 MBq, iv after 0.25 mins; settings: in vivo, 15 s; method in brief: as §2
[22] = Biodistribution in rhesus monkey cingulate cortex at 150.3 MBq, iv after 39 mins; settings: in vivo, 0.65 h; method in brief: as §3
Striatum [23] = assay: Biodistribution in rhesus monkey striatum at 150.3 MBq, iv after 6.5 mins; settings: in vivo
[24] = Biodistribution in rhesus monkey cingulate cortex at 170.3 MBq, iv after 17 mins; settings: in vivo, in the assay text read “150.3 MBq” for “170.3 MBq”; method in brief: as §2
Striatum [25] = assay: Biodistribution in rhesus monkey striatum at 150.3 MBq, iv after 41 mins; settings: in vivo
[26] = Biodistribution in rhesus monkey cingulate cortex at 150.3 MBq, iv after 2.25 mins; settings: in vivo, 135 s; method in brief: as §3
[27] = Biodistribution in rhesus monkey cingulate cortex at 150.3 MBq, iv after 82.5 mins; settings: in vivo, 1.375 h; method in brief: as §2

For `[11CH3]Oc1cccc(C(=O)NCCN2CCN(c3ncccc3C#N)CC2)c1`, the Drug uptake [1] was 51.43 kBq/ml, the Drug uptake (Hippocampus [2]) was 41.63 kBq/ml and the Drug uptake [3] was 35.15 kBq/ml. The Drug uptake [4] was 56.95 kBq/ml, the Drug uptake [5] was 33.71 kBq/ml and the Drug uptake [6] was 22.48 kBq/ml. It also gave a Drug uptake [7] of 27.59 kBq/ml, a Drug uptake (Hippocampus [8]) of 55.94 kBq/ml and a Drug uptake [9] of 46.02 kBq/ml. It also gave a Drug uptake [10] of 14.48 kBq/ml, a Drug uptake [11] of 7.721 kBq/ml and a Drug uptake (Hippocampus [12]) of 9.828 kBq/ml. The Drug uptake (Hippocampus [13]) was 27 kBq/ml, the Drug uptake [14] was 10.86 kBq/ml and the Drug uptake [15] was 57.19 kBq/ml. The Drug uptake [16] was 10.53 kBq/ml, the Drug uptake [17] was 15.16 kBq/ml and the Drug uptake [18] was 8.127 kBq/ml. It also gave a Drug uptake (Striatum [19]) of 18.52 kBq/ml, a Drug uptake (Hippocampus [20]) of 10.64 kBq/ml and a Drug uptake (Hippocampus [21]) of 39.52 kBq/ml. The Drug uptake [22] was 11.74 kBq/ml, the Drug uptake (Striatum [23]) was 36.37 kBq/ml and the Drug uptake [24] was 18.9122 kBq/ml. The Drug uptake (Striatum [25]) was 11.2 kBq/ml, the Drug uptake [26] was 50.61 kBq/ml and the Drug uptake [27] was 9.311 kBq/ml.

Reference: ChEMBL document CHEMBL1268908, “Design, synthesis, radiolabeling, and in vivo evaluation of carbon-11 labeled N-[2-[4-(3-cyanopyridin-2-yl)piperazin-1-yl]ethyl]-3-methoxybenzamide, a potential positron emission tomography tracer for the dopamine D(4) receptors” (J Med Chem, 2010)
